In paper PMC5882533 (Cancer discovery, 2018):
Values joined by “and” are separate entries in the source; they are usually repeats but may differ in a detail not shown here. Equal values may be shown once.

Tests used:
MEC-1 = test: Proliferation of MEC-1 cells; assay type: cell-based, human; conditions: for proliferation: MEC-1, increasing doses, 72h
[1] = test system: Ba/F3 (murine interleukin-3 dependent pro-B cell line) splenomegaly
primary CLL cells = test: Proliferation of CpG stimulated primary CLL cells; assay type: cell-based, human; conditions: for proliferation of CpG stimulated primary CLL cells: increasing doses, 72h continuously or 4h followed by washout
How it was run: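 Primary CLL cells came from patients meeting 2008 IWCLL criteria. They were either stimulated with CpG oligonucleotides (TLR9 agonist) or left unstimulated (basal). Cells were given increasing concentrations of test compound, either continuously for 72 h or for 4 h followed by washout. Proliferation was measured by MTS assay. Data are shown per individual patient, with averages.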

OCI-LY1 = test: Proliferation of OCI-LY1 cells; assay type: cell-based, human; conditions: for proliferation: OCI-LY1, increasing doses, 72h
BET family members = test: Blocking interactions mediated by the four BET family members; assay type: biochemical
[2] = test system: Eμ-TCL1 CD5/CD19 positive CLL-like leukemia; test: Eμ-TCL1 transgenic mice with de novo leukemia, tumor burden; assay type: in vivo, mouse
[3] = Plasma levels in wild type B6 mice; assay type: in vivo; conditions: B6, mouse, oral, 20 mg/kg
Half-life in rodents = conditions: in vivo
[4] = Plasma exposure in Ba/F3 splenomegaly mouse model; assay type: in vivo; conditions: 2 mg/kg
bromodomain of CBP = bromodomain of CBP (Homo sapiens, UniProt Q92793); test: Binding affinity
[5] = test system: stromal cells (9–15c and Hs27); test: Stromal cell viability; assay type: cell-based
Half-life in dogs = conditions: dog, in vivo
[6] = test system: Eμ-Myc/TCL1 leukemia/lymphoma
[7] = Plasma drug levels in MV4-11 tumor xenograft SCID mice; assay type: in vivo; conditions: mouse
[8] = biological target: T1, bromodomain of EP300 (p300) (Homo sapiens, UniProt Q09472); test: Binding affinity
T1 sequence (Q09472 1049-1156 limits assumed): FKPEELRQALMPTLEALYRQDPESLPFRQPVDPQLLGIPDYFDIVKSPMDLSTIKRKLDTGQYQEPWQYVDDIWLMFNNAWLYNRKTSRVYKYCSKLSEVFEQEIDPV

healthy T-cells = test: Proliferation of healthy T-cells stimulated with CD3/CD28 agonist antibodies; assay type: cell-based, human; conditions: washout conditions
[9] = test system: primary CLL cells co-cultured on stromal cells (9–15c and Hs27); test: CLL cell viability in stromal co-culture; assay type: cell-based, human; conditions: 1, 2 or 5μM, 72 h

bromodomain of CBP, sequence (Q92793 1085-1192 limits assumed): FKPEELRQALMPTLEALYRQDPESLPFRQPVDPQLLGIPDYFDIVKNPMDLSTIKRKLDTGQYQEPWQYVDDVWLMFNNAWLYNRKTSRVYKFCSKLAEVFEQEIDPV

Q: Which proliferation (MEC-1) does the source give for Cc1sc2c(c1C)C(c1ccc(Cl)cc1)=N[C@@H](CC(=O)Nc1ccc(O)cc1)c1nnc(C)n1-2 [OTX015, reference compound] here?
A: Dose dependent decrease of proliferation

Q: And the “efficacy on splenomegaly relative to 2 mg/kg PLX51107” value ([1]; 25 mg/kg OTX015)?
A: same level of efficacy

Q: What about the “proliferation of CpG stimulated primary CLL cells” value (primary CLL cells) of the same compound?
A: Dose-dependent decrease of proliferation

Q: What about the proliferation (OCI-LY1) of the same compound?
A: Dose dependent decrease of proliferation

Q: Which “proliferation of CpG stimulated primary CLL cells” value (primary CLL cells) does the source give for CCNC(=O)C[C@@H]1N=C(c2ccc(Cl)cc2)c2cc(OC)ccc2-n2c(C)nnc21 [iBET762] here?
A: Dose-dependent decrease of proliferation

Q: What does the source list for Cc1sc2c(c1C)C(c1ccc(Cl)cc1)=N[C@@H](CC(=O)OC(C)(C)C)c1nnc(C)n1-2 [JQ1, reference compound]?
A: proliferation (MEC-1): Dose dependent decrease of proliferation; proliferation of CpG stimulated primary CLL cells (primary CLL cells): Dose-dependent decrease of proliferation; proliferation (OCI-LY1): Dose dependent decrease of proliferation

Q: With Cc1noc(C)c1-c1cnc2c(-c3ccc(C(=O)O)cc3)cn([C@@H](C)c3ccccn3)c2c1 [PLX51107] as the compound, how does the “potency in blocking interactions mediated by the four BET family members” value (BET family members) read?
A: low nanomolar potency

Q: What about the “IC50 compared to iBET762, JQ1, or OTX015” value (MEC-1; MEC-1) of the same compound?
A: lower IC50

Q: What about the proliferation (MEC-1) of the same compound?
A: Dose dependent decrease of proliferation

Q: What about the “leukemic disease burden in peripheral blood and spleen vs vehicle” value ([2]; 20 mg/kg daily, oral gavage, eight days) of the same compound?
A: significantly reduced leukemic disease burden

Q: What about the “reduction of tumor burden compared with OTX015 (50 mg/kg, qd)” value ([2]; PLX51107 20 mg/kg, qd, thirty day study) of the same compound?
A: more effective than OTX015

Q: What about the AUC(0-t) [3] of the same compound?
A: 96700 ng·h/mL and 220 µM·h

Q: What about the inhibition of splenomegaly ([1]; 2 mg/kg PLX51107 dose) of the same compound?
A: Approximately 75%

Q: What about the tolerability ([1]; mouse, in vivo) of the same compound?
A: well tolerated

Q: And the half-life (Half-life in rodents)?
A: < 3 h

Q: What about the AUC(0-t) [4] of the same compound?
A: 17700 ng·h/mL and 40 µM·h

Q: And the Kd (bromodomain of CBP)?
A: ~100 nM

Q: And the “inhibition of proliferation or toxicity” value (primary CLL cells; CLL cells under basal condition)?
A: not observed

Q: And the “proliferation of CpG stimulated primary CLL cells” value (primary CLL cells)?
A: Dose-dependent decrease of proliferation

Q: And the “effect on stromal cell viability” value [5]?
A: no effect on stromal cell viability

Q: What about the half-life (Half-life in dogs) of the same compound?
A: < 3 h

Q: And the survival ([6]; 20 mg/kg, qd, oral gavage, 70 days treatment)?
A: significantly prolonged survival

Q: And the tolerability ([6]; mouse, in vivo)?
A: well tolerated

Q: What about the AUC(0-t) [7] of the same compound?
A: 90100 ng·h/mL and 205 µM·h

Q: What about the half-life [7] of the same compound?
A: 2.8 h

Q: And the Kd [8]?
A: ~100 nM

Q: What about the anti-proliferative effect (healthy T-cells) of the same compound?
A: no anti-proliferative effect

Q: What about the “IC50 compared to iBET762, JQ1, or OTX015” value (OCI-LY1; OCI-LY1) of the same compound?
A: lower IC50

Q: What about the proliferation (OCI-LY1) of the same compound?
A: Dose dependent decrease of proliferation

Q: What about the “cytotoxicity on CLL cells” value [9] of the same compound?
A: induces significant cytotoxicity
